Calls of active or inactive are those of the source. Unless noted, the calls are words filed in the database; no cut-off is given here.
How the values were obtained:
[1] = Inhibition of quorum sensing system in Pseudomonas aeruginosa PAO1 MH602 harboring lasB promoter fused with GFP-ASV assessed as reduction in GFP-ASV reporter protein expression at 9.8 uM measured every 30 mins relative to control
In short: (§1)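 P. aeruginosa PAO1 carrying a PlasB::gfp(ASV) fusion plasmid, which makes its own AHL signals, incubated with compounds at 88.8, 29.6, 9.9, 3.3 or 1.0 μM. GFP fluorescence (RFU) read every half hour. Percent QS inhibition is the percent RFU difference between sample and untreated control, taken at the time point when control fluorescence peaks.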

[2] = Inhibition of quorum sensing system in Pseudomonas aeruginosa PAO1 MH602 harboring lasB promoter fused with GFP-ASV assessed as reduction in GFP-ASV reporter protein expression at 266 uM measured every 30 mins relative to control
[3] = Inhibition of quorum sensing system in Pseudomonas aeruginosa PAO1 MH602 harboring lasB promoter fused with GFP-ASV assessed as reduction in GFP-ASV reporter protein expression at 3.2 uM measured every 30 mins relative to control; in short: as §1
[4] = Inhibition of quorum sensing system in Pseudomonas aeruginosa PAO1 MH602 harboring lasB promoter fused with GFP-ASV assessed as reduction in GFP-ASV reporter protein expression at 88 uM measured every 30 mins relative to control; in short: as §1
Pseudomonas aeruginosa [5] = test: Antibacterial activity against Pseudomonas aeruginosa PAO1 MH602 harboring lasB promoter fused with GFP-ASV assessed as growth inhibition at 88 uM measured every 30 mins by GFP-ASV reporter gene assay; format: organism-based; conditions: for Activity: pseudomonas aeruginosa, in vivo, 0.5 h, 88 µM
In short: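 Cell growth of the PAO1 PlasB::gfp(ASV) reporter strain tracked as OD600 every half hour during compound incubation, alongside GFP readings. Growth is compared against the untreated control.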

[6] = Inhibition of quorum sensing system in Pseudomonas aeruginosa PAO1 MH602 harboring lasB promoter fused with GFP-ASV assessed as reduction in GFP-ASV reporter protein expression measured every 30 mins; in short: as §1
[7] = Inhibition of quorum sensing system in Pseudomonas aeruginosa PAO1 MH602 harboring lasB promoter fused with GFP-ASV assessed as reduction in GFP-ASV reporter protein expression at 29 uM measured every 30 mins relative to control; in short: as §1
Pseudomonas aeruginosa [8] = test: Induction of nitric oxide-dependent nirS gene expression in Pseudomonas aeruginosa at 500 uM incubated for 2 hrs under dark condition by GFP reporter gene assay relative to untreated control; format: functional
[9] = Induction of nitric oxide release in PBS buffer supplemented with L-cysteine, xanthine, xanthine oxidase assessed as nitrite release at 250 to 500 uM after 1 hr by Griess assay; format: physicochemical
In short: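 Total NO release was quantified as nitrite with Griess reagent, which detects nitrite at ≥1 μM. Because of that limit, compounds were added at 250 μM and 500 μM.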

Pseudomonas aeruginosa [10] = test: Antibacterial activity against Pseudomonas aeruginosa assessed as growth inhibition at 500 uM after 2 hrs by GFP reporter gene assay; format: organism-based; conditions: in vivo
Pseudomonas aeruginosa [11] = test: Antibacterial activity against Pseudomonas aeruginosa MH602 harboring lasB promoter fused with GFP-ASV assessed as growth inhibition at 266 uM measured every 30 mins by GFP-ASV reporter gene assay; format: organism-based; conditions: MH602, 0.5 h, read-out: GI
Pseudomonas aeruginosa [12] = test: Antibacterial activity against Pseudomonas aeruginosa PAO1 assessed as inhibition of biofilm formation at 150 uM after 6 hrs by crystal violet staining assay relative to control; format: functional; conditions: for inhibition at 150 µM: PAO1, 6 h
Pseudomonas aeruginosa [13] = test: Antibacterial activity against Pseudomonas aeruginosa PAO1 assessed as growth inhibition at 150 uM after 6 hrs; format: organism-based; conditions: in vivo

Row | SMILES | inhibition [1] | inhibition [2] [%] | inhibition [3] | inhibition [4] [%] | Activity (Pseudomonas aeruginosa [5]) | inhibition [6] | inhibition [7] | Activity (Pseudomonas aeruginosa [8]) | Activity [9] | Activity (Pseudomonas aeruginosa [10]) | inhibition at 266 µM (Pseudomonas aeruginosa [11]) [%] | inhibition at 150 µM (Pseudomonas aeruginosa [12]) [%] | Activity (Pseudomonas aeruginosa [13]) | inhibition (Pseudomonas aeruginosa [12]) | fold change (FC) (Pseudomonas aeruginosa [8]) | inhibition at 88 µM (Pseudomonas aeruginosa [5]; Pseudomonas aeruginosa, PAO1 MH602, 0.5 h, read-out: GI) [%]
1 | CCCCC1=C(Br)/C(=C/Br)OC1=O | inactive | 75.8 | inactive | 39.9 | Non-toxic | Dose-dependent effect | 5.9% | – | – | – | – | – | – | – | – | –
2 | CCCC(SC(=O)CCCO[N+](=O)[O-])C1=CC(=C(Br)Br)OC1=O (configuration not stated) | inactive | 54.2 | inactive | 13.8 | Non-toxic | Dose-dependent effect | inactive | inactive | Active | Non-toxic | – | – | – | – | – | –
3 | CCCC(O[N+](=O)[O-])C1=CC(=C(Br)Br)OC1=O (configuration not stated) | 22.4% | 91.1 | inactive | 71.4 | Non-toxic | Dose-dependent effect | 39.9% | inactive | 1 µM | Non-toxic | > 15 | 70 | Non-toxic | – | – | –
4 | CCCC(OC(=O)CCCCCCCCCCO[N+](=O)[O-])C1=CC(=C(Br)Br)OC1=O (configuration not stated) | inactive | 54.8 | inactive | 21.8 | Non-toxic | Dose-dependent effect | 6.2% | inactive | Active | Non-toxic | – | – | – | – | – | –
5 | O=[N+]([O-])O[C@H]1CO[C@H]2[C@@H]1OC[C@H]2O[N+](=O)[O-] [ISOSORBIDE DINITRATE] | – | – | – | – | – | – | – | inactive | 4 µM | Non-toxic | – | – | – | – | – | –
6 | CCCCC1=CC(=C(Br)Br)OC1=O | inactive | 69.8 | inactive | 34.1 | Non-toxic | Dose-dependent effect | 17% | – | – | – | – | – | – | – | – | –
7 | CCCCCCC(O[N+](=O)[O-])C1=CC(=C(Br)Br)OC1=O (configuration not stated) | inactive | 65.7 | inactive | 29.9 | Non-toxic | Dose-dependent effect | 9.5% | inactive | – | Non-toxic | – | – | – | – | – | –
8 | CCCCCCCCCCCC(OC(=O)CCC(=O)N1CCN(/[N+]([O-])=N/OC)CC1)C1=CC(=C(Br)Br)OC1=O (configuration not stated) | inactive | 41.9 | inactive | 6 | Non-toxic | Dose-dependent effect | inactive | – | – | – | – | – | – | inactive | – | –
9 | CCCC(SC(=O)CCO[N+](=O)[O-])C1=CC(=C(Br)Br)OC1=O (configuration not stated) | inactive | 72.3 | inactive | 51.5 | Non-toxic | Dose-dependent effect | 33.6% | – | 1 µM | Non-toxic | – | – | – | – | 2 | –
10 | CCCCCC(OC(=O)CC(=O)N1CCN(/[N+]([O-])=N/OC)CC1)C1=CC(=C(Br)Br)OC1=O (configuration not stated) | 9.5% | 62.9 | inactive | 41.5 | Non-toxic | Dose-dependent effect | 23.7% | – | – | – | – | – | – | inactive | – | –
11 | CCCC(O)C1=CC(=C(Br)Br)OC1=O (configuration not stated) | 16.7% | 85.8 | inactive | 62.9 | Non-toxic | Dose-dependent effect | 37% | – | – | – | – | – | – | – | – | –
12 | CCCC(OC(=O)CO/N=[N+](\[O-])N1CCOCC1)C1=CC(=C(Br)Br)OC1=O (configuration not stated) | inactive | 72.1 | inactive | 47.5 | Non-toxic | Dose-dependent effect | 15.9% | – | – | – | – | – | – | inactive | – | –
13 | CCCC(OC(=O)CCCCCO[N+](=O)[O-])C1=CC(=C(Br)Br)OC1=O (configuration not stated) | inactive | 54.1 | inactive | 18.8 | Non-toxic | Dose-dependent effect | 7.9% | inactive | – | Non-toxic | – | – | – | – | – | –
14 | CCCCCCCC(O[N+](=O)[O-])C1=CC(=C(Br)Br)OC1=O (configuration not stated) | inactive | 58.2 | inactive | 19.2 | Non-toxic | Dose-dependent effect | inactive | inactive | Active | Non-toxic | – | – | – | – | – | –
15 | CCCC(OC(=O)CCC(=O)N1CCN(/[N+]([O-])=N/OC)CC1)C1=CC(=C(Br)Br)OC1=O (configuration not stated) | 4.6% | 65.4 | inactive | 39.3 | Non-toxic | Dose-dependent effect | 17.7% | – | – | – | – | – | – | inactive | – | –
16 | CCCC(OC(=O)CCO[N+](=O)[O-])C1=CC(=C(Br)Br)OC1=O (configuration not stated) | 12.5% | 80.6 | inactive | 62.8 | Non-toxic | Dose-dependent effect | 43.1% | inactive | – | Non-toxic | – | – | – | – | – | –
17 | CCCC(OC(=O)CO/N=[N+](\[O-])N(CC)CC)C1=CC(=C(Br)Br)OC1=O (configuration not stated) | 6.2% | 74.8 | inactive | 52 | Non-toxic | Dose-dependent effect | 30% | – | – | – | – | – | – | inactive | – | –
18 | CCCC(OC(=O)CCCO[N+](=O)[O-])C1=CC(=C(Br)Br)OC1=O (configuration not stated) | 8% | 55.8 | inactive | 28.6 | Non-toxic | Dose-dependent effect | 12.3% | inactive | 1 µM | Non-toxic | – | – | – | – | – | –
19 | CCCC(S)C1=CC(=C(Br)Br)OC1=O (configuration not stated) | 1.5% | 50.5 | inactive | 17.9 | Non-toxic | Dose-dependent effect | 4.3% | – | – | – | – | – | – | – | – | –
20 | CC(O[N+](=O)[O-])C1=CC(=C(Br)Br)OC1=O (configuration not stated) | inactive | 94.3 | inactive | 70.4 | – | Dose-dependent effect | 29% | inactive | – | Toxic | > 15 | – | – | Active | – | > 15
21 | CCCC(SC(=O)CCCCCO[N+](=O)[O-])C1=CC(=C(Br)Br)OC1=O (configuration not stated) | inactive | 47.8 | inactive | 10.1 | Non-toxic | Dose-dependent effect | inactive | – | Active | – | – | – | – | – | – | –
22 | CCCCCC(O[N+](=O)[O-])C1=CC(=C(Br)Br)OC1=O (configuration not stated) | inactive | 73.1 | inactive | 56.4 | Non-toxic | Dose-dependent effect | 32.5% | inactive | 1 µM | Non-toxic | – | 70 | Non-toxic | – | – | –
23 | CCCC(OC(=O)CCCCCCCO[N+](=O)[O-])C1=CC(=C(Br)Br)OC1=O (configuration not stated) | inactive | 40.6 | inactive | 12.9 | Non-toxic | Dose-dependent effect | inactive | inactive | 1 µM | Non-toxic | – | – | – | – | – | –
